Measured values from ChEMBL document CHEMBL1127787, “1,2,3-Triazole-[2',5'-bis-O-(tert-butyldimethylsilyl)-beta-D- ribofuranosyl]-3'-spiro-5"-(4"-amino-1",2"-oxathiole 2",2"-dioxide) (TSAO) analogues: synthesis and anti-HIV-1 activity” (J Med Chem, 1994).

How the values were obtained:
MT4 [1] = assay: Tested for the ratio between CC50 (MT-4) to EC50 (MT-4); format: functional, Homo sapiens
MT4 [2] = assay: Tested for the inhibitory activity of HIV-1 infected MT-4 cells; format: functional, cell-based; conditions: Homo sapiens
Summary of the method: (§1)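 MT-4 cells (5 × 10^5/mL) grown in RPMI-1640 with 10% FCS, 2 mM L-glutamine and 0.075% NaHCO3. Infected with HIV-1 or HIV-2 at 100 CCID50/mL and mixed with compound dilutions (100 to 0.006 µg/mL). After 5 days viable cells were counted by trypan blue staining. EC50 is the concentration that reduces viable-cell loss in infected cultures by 50%.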

MT4 [3] = assay: Tested for the inhibitory activity of HIV-2 infected MT-4 cells; format: functional, cell-based; conditions: Homo sapiens; summary of the method: as §1
CCRF-CEM [4] = assay: Tested for the inhibitory activity of virus induced giant cell formation in HIV-2 infected CEM cells; format: functional, cell-based; conditions: Homo sapiens
MT4 [5] = assay: Tested for the cytotoxic concentration required to reduce the number of viable mock infected MT-4 cells; format: functional; conditions: Homo sapiens
Summary of the method: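 Mock-infected MT-4 cells (5 × 10^5/mL) in RPMI-1640 with 10% FCS were exposed to compound dilutions (100 to 0.006 µg/mL). Viable cells were counted by trypan blue at day 5; about 150-200 cells were counted in controls. CC50 is the concentration that reduces viable cell number by 50%.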

CCRF-CEM [6] = assay: Tested for the inhibitory activity of virus induced giant cell formation in HIV-1 infected CEM cells; format: functional, cell-based; conditions: Homo sapiens

EC50 (CCRF-CEM [4])	EC50 (CCRF-CEM [6])	SMILES	Ratio (MT4 [1])	EC50 (MT4 [2])	EC50 (MT4 [3])	CC50 (MT4 [5])
> 7 µM	0.08 µM	CNC(=O)c1cnnn1[C@@H]1O[C@H](CO[Si](C)(C)C(C)(C)C)[C@@]2(OS(=O)(=O)C=C2N)[C@H]1O[Si](C)(C)C(C)(C)C	171	0.16 µM	> 7 µM	27 µM
> 35 µM	1.1 µM	CC(=O)c1cn([C@@H]2O[C@H](CO[Si](C)(C)C(C)(C)C)[C@@]3(OS(=O)(=O)C=C3N)[C@H]2O[Si](C)(C)C(C)(C)C)nn1	8.6	1.5 µM	> 7 µM	13 µM
> 32 µM	28 µM	COC(=O)c1cn([C@@H]2O[C@H](CO[Si](C)(C)C(C)(C)C)[C@@]3(OS(=O)(=O)C=C3NC(C)=O)[C@H]2O[Si](C)(C)C(C)(C)C)nn1	<=1.7	≥ 32 µM	> 32 µM	56 µM
> 30 µM	0.53 µM	COC(=O)c1nnn([C@@H]2O[C@H](CO[Si](C)(C)C(C)(C)C)[C@@]3(OS(=O)(=O)C=C3N)[C@H]2O[Si](C)(C)C(C)(C)C)c1C(=O)OC	231	0.48 µM	> 150 µM	111 µM
> 70 µM	2.3 µM	COCc1cn([C@@H]2O[C@H](CO[Si](C)(C)C(C)(C)C)[C@@]3(OS(=O)(=O)C=C3N)[C@H]2O[Si](C)(C)C(C)(C)C)nn1	2.44	27 µM	> 35 µM	73 µM
> 7 µM	0.9 µM	CC(C)(C)[Si](C)(C)OC[C@H]1O[C@@H](n2cc(C(N)=O)nn2)[C@H](O[Si](C)(C)C(C)(C)C)[C@]12OS(=O)(=O)C=C2N	12.5	1.2 µM	> 7 µM	15 µM
> 60 µM	1.6 µM	CCOC(=O)c1nnn([C@@H]2O[C@H](CO[Si](C)(C)C(C)(C)C)[C@@]3(OS(=O)(=O)C=C3N)[C@H]2O[Si](C)(C)C(C)(C)C)c1C(=O)OCC	14.5	3.8 µM	> 30 µM	55 µM
> 7 µM	1.5 µM	CCCCc1cn([C@@H]2O[C@H](CO[Si](C)(C)C(C)(C)C)[C@@]3(OS(=O)(=O)C=C3N)[C@H]2O[Si](C)(C)C(C)(C)C)nn1	41	2.6 µM	> 170 µM	107 µM
> 1.3 µM	> 1.3 µM	CC(C)(C)[Si](C)(C)OC[C@H]1O[C@@H](n2cc(CBr)nn2)[C@H](O[Si](C)(C)C(C)(C)C)[C@]12OS(=O)(=O)C=C2N	<2.1	≥ 6.5 µM	> 6.5 µM	14 µM
> 165 µM	1.3 µM	CCOC(=O)c1cnnn1[C@@H]1O[C@H](CO[Si](C)(C)C(C)(C)C)[C@@]2(OS(=O)(=O)C=C2N)[C@H]1O[Si](C)(C)C(C)(C)C	>51	3.2 µM	> 165 µM	> 165 µM
> 70 µM	1.1 µM	CC(=O)c1cnnn1[C@@H]1O[C@H](CO[Si](C)(C)C(C)(C)C)[C@@]2(OS(=O)(=O)C=C2N)[C@H]1O[Si](C)(C)C(C)(C)C	30	2.3 µM	> 35 µM	69 µM
> 33 µM	0.66 µM	CC(C)(C)[Si](C)(C)OC[C@H]1O[C@@H](n2cc(CCCCl)nn2)[C@H](O[Si](C)(C)C(C)(C)C)[C@]12OS(=O)(=O)C=C2N	91.4	0.58 µM	> 170 µM	53 µM
> 35 µM	3.9 µM	CCCc1cnnn1[C@@H]1O[C@H](CO[Si](C)(C)C(C)(C)C)[C@@]2(OS(=O)(=O)C=C2N)[C@H]1O[Si](C)(C)C(C)(C)C	>56	3.13 µM	> 350 µM	> 175 µM
> 6.9 µM	1.4 µM	Cc1cn([C@@H]2O[C@H](CO[Si](C)(C)C(C)(C)C)[C@@]3(OS(=O)(=O)C=C3N)[C@H]2O[Si](C)(C)C(C)(C)C)nn1	8.4	2.8 µM	> 35 µM	23 µM
> 7.5 µM	3.4 µM	CC(C)(C)[Si](C)(C)OC[C@H]1O[C@@H](n2ccnn2)[C@H](O[Si](C)(C)C(C)(C)C)[C@]12OS(=O)(=O)C=C2N	4.1	3.8 µM	> 7.5 µM	15 µM
> 7 µM	0.82 µM	CC(C)(C)[Si](C)(C)OC[C@H]1O[C@@H](n2nncc2CCCCl)[C@H](O[Si](C)(C)C(C)(C)C)[C@]12OS(=O)(=O)C=C2N	40.6	1.9 µM	> 164 µM	79 µM
> 40 µM	0.13 µM	COC(=O)c1cnnn1[C@@H]1O[C@H](CO[Si](C)(C)C(C)(C)C)[C@@]2(OS(=O)(=O)C=C2N)[C@H]1O[Si](C)(C)C(C)(C)C	142	0.9 µM	> 150 µM	128 µM
> 7 µM	1.2 µM	CN(C)C(=O)c1cn([C@@H]2O[C@H](CO[Si](C)(C)C(C)(C)C)[C@@]3(OS(=O)(=O)C=C3N)[C@H]2O[Si](C)(C)C(C)(C)C)nn1	28.1	0.42 µM	> 7 µM	12 µM
> 150 µM	> 150 µM	CCOC(OCC)c1cn([C@@H]2O[C@H](CO[Si](C)(C)C(C)(C)C)[C@@]3(OS(=O)(=O)C=C3N)[C@H]2O[Si](C)(C)C(C)(C)C)nn1	>2.1	73 µM	> 150 µM	> 150 µM
> 40 µM	0.18 µM	COC(=O)c1cn([C@@H]2O[C@H](CO[Si](C)(C)C(C)(C)C)[C@@]3(OS(=O)(=O)C=C3N)[C@H]2O[Si](C)(C)C(C)(C)C)nn1	>=249	0.6 µM	> 150 µM	≥ 150 µM
> 14 µM	0.9 µM	COCc1cnnn1[C@@H]1O[C@H](CO[Si](C)(C)C(C)(C)C)[C@@]2(OS(=O)(=O)C=C2N)[C@H]1O[Si](C)(C)C(C)(C)C	11	2.4 µM	> 7 µM	28 µM
> 7 µM	1.2 µM	CNC(=O)c1cn([C@@H]2O[C@H](CO[Si](C)(C)C(C)(C)C)[C@@]3(OS(=O)(=O)C=C3N)[C@H]2O[Si](C)(C)C(C)(C)C)nn1	28.8	0.41 µM	> 7 µM	12 µM
> 2.6 µM	2.8 µM	CC(C)(C)[Si](C)(C)OC[C@H]1O[C@@H](n2cc([Si](C)(C)C)nn2)[C@H](O[Si](C)(C)C(C)(C)C)[C@]12OS(=O)(=O)C=C2N	<=1.44	≥ 6.6 µM	> 6.6 µM	9.5 µM
> 150 µM	> 150 µM	CCOC(OCC)c1cnnn1[C@@H]1O[C@H](CO[Si](C)(C)C(C)(C)C)[C@@]2(OS(=O)(=O)C=C2N)[C@H]1O[Si](C)(C)C(C)(C)C	><1	> 40 µM	> 40 µM	> 150 µM
> 6 µM	> 1.3 µM	CC(C)(C)[Si](C)(C)OC[C@H]1O[C@@H](n2nncc2CBr)[C@H](O[Si](C)(C)C(C)(C)C)[C@]12OS(=O)(=O)C=C2N	<2.1	≥ 6 µM	> 6 µM	13 µM
> 35 µM	1.5 µM	CCCCc1cnnn1[C@@H]1O[C@H](CO[Si](C)(C)C(C)(C)C)[C@@]2(OS(=O)(=O)C=C2N)[C@H]1O[Si](C)(C)C(C)(C)C	>=115	1.58 µM	> 170 µM	≥ 170 µM
> 7 µM	0.14 µM	CC(C)(C)[Si](C)(C)OC[C@H]1O[C@@H](n2nncc2C(N)=O)[C@H](O[Si](C)(C)C(C)(C)C)[C@]12OS(=O)(=O)C=C2N	28.1	0.52 µM	> 7 µM	15 µM
		Cc1cn([C@H]2C[C@H](N=[N+]=[N-])[C@@H](CO)O2)c(=O)[nH]c1=O [ZIDOVUDINE]	3000			6 µM

SMILES	EC50 (CCRF-CEM [4])	EC50 (CCRF-CEM [6])	Ratio (MT4 [1])	EC50 (MT4 [2])	EC50 (MT4 [3])	CC50 (MT4 [5])
Cc1cn([C@@H]2O[C@H](CO[Si](C)(C)C(C)(C)C)C3(OS(=O)(=O)C=C3N)[C@H]2O[Si](C)(C)C(C)(C)C)c(=O)[nH]c1=O (some centres undefined)	> 20 µM	0.06 µM			> 20 µM	14 µM
Cc1ccnc2c1NC(=O)c1cccnc1N2C1CC1 [NEVIRAPINE]	> 80 µM	0.11 µM	>625	0.12 µM	> 80 µM	> 80 µM
